Measurements from ChEMBL document CHEMBL1255535, “7-O-Arylmethylgalangin as a novel scaffold for anti-HCV agents” (Bioorg Med Chem Lett, 2010).

What was measured:
[1] = test system: Hepatitis C virus; assay: Antiviral activity against HCV assessed as inhibition of viral replication by luciferase assay; format: functional, organism-based, Hepacivirus hominis
Summary of the method: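 Huh-5-2 replicon cells (5 × 10³/well) seeded in complete DMEM with G418, 24 h at 37 °C (5% CO2), then medium refreshed with G418 and compounds added from DMSO stock; 4 days at 37 °C; luciferase activity read by Steady-Glo. EC50 = concentration inhibiting HCV RNA replication by 50%, averaged from triplicate determinations; IFN-α as positive control.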

[2] = Selectivity index, ratio of CC50 for human Huh5-2 cells to EC50 for HCV; set-up: species or system Huh-5-2
Summary of the method: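 Selectivity index computed as CC50 (Huh-5-2 proliferation, WST-1, 3 days) divided by EC50 (replicon luciferase, 4 days), both from the same Huh-5-2 cell line.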

[3] = Cytotoxicity against human Huh5-2 cells after 3 days by WST-1 assay; format: cell-based, Huh-5-2
Summary of the method: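 Huh-5-2 cells seeded at 5 × 10³/well in complete DMEM with G418; serial compound dilutions in DMEM without G418 added 24 h later; cells proliferated 3 days at 37 °C; cell number by WST-1. CC50 = concentration reducing cell proliferation by 50%.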

| Compound | EC50 [1] [µM] | Selectivity Index [2] | CC50 at 72 h [3] [µM] |
| --- | --- | --- | --- |
| O=c1c(O)c(-c2ccccc2)oc2cc(OCc3cccc(Br)c3)cc(O)c12 | 37 | – | > 100 |
| O=c1c(O)c(-c2ccccc2)oc2cc(OCc3ccccc3[N+](=O)[O-])cc(O)c12 | 25 | 1.3 | 32 |
| O=c1c(O)c(-c2ccccc2)oc2cc(OCc3cccc([N+](=O)[O-])c3)cc(O)c12 | 2 | 38 | 76 |
| O=c1c(O)c(-c2ccccc2)oc2cc(OCc3ccccc3Cl)cc(O)c12 | 30 | – | > 100 |
| O=c1c(O)c(-c2ccccc2)oc2cc(OCc3ccccc3Br)cc(O)c12 | 10 | – | > 100 |
| Cc1ccccc1COc1cc(O)c2c(=O)c(O)c(-c3ccccc3)oc2c1 | 7 | 2.4 | 17 |
| O=c1c(O)c(-c2ccccc2)oc2cc(OCc3ccc(Br)cc3)cc(O)c12 | 6 | – | > 100 |
| O=C(O)/C(O)=C/C(=O)c1cccc(NCc2ccc(Cl)cc2)c1 | 0.82 | – | – |
| O=c1c(O)c(-c2ccccc2)oc2cc(OCc3ccc([N+](=O)[O-])cc3)cc(O)c12 | 10 | 9.3 | 93 |
| COc1ccc(COc2cc(O)c3c(=O)c(O)c(-c4ccccc4)oc3c2)cc1 | 38 | – | > 100 |
| O=c1c(O)c(-c2ccc(C(F)(F)F)cc2)oc2cc(OCc3ccc(Cl)cc3)cc(O)c12 | 3 | 24.3 | 73 |
| COc1ccc(-c2oc3cc(OCc4ccc(Cl)cc4)cc(O)c3c(=O)c2O)cc1 | 6 | 10.7 | 64 |
| O=c1c(O)c(-c2ccccc2)oc2cc(OCc3ccc(Cl)cc3)cc(O)c12 | 8 | – | > 100 |
| COc1cccc(COc2cc(O)c3c(=O)c(O)c(-c4ccccc4)oc3c2)c1 | 15 | – | > 100 |

The next lines start with results.

| EC50 [1] [µM] | Compound | Selectivity Index [2] | CC50 at 72 h [3] [µM] |
| --- | --- | --- | --- |
| 39 | N#Cc1ccccc1COc1cc(O)c2c(=O)c(O)c(-c3ccccc3)oc2c1 | 0.6 | 22 |
| 53 | COc1ccccc1COc1cc(O)c2c(=O)c(O)c(-c3ccccc3)oc2c1 | – | > 100 |
| 19 | N#Cc1ccc(COc2cc(O)c3c(=O)c(O)c(-c4ccccc4)oc3c2)cc1 | 4.9 | 94 |
| 3 | N#Cc1cccc(COc2cc(O)c3c(=O)c(O)c(-c4ccccc4)oc3c2)c1 | 24 | 72 |
| 22 | O=c1c(O)c(-c2ccccc2)oc2cc(OCc3cccc(Cl)c3)cc(O)c12 | – | > 100 |
| 6 | Cc1ccc(COc2cc(O)c3c(=O)c(O)c(-c4ccccc4)oc3c2)cc1 | 14.7 | 88 |
| 27 | Cc1cccc(COc2cc(O)c3c(=O)c(O)c(-c4ccccc4)oc3c2)c1 | 1.3 | 35 |
| 0.9 | N#Cc1ccc(-c2oc3cc(OCc4ccc(Cl)cc4)cc(O)c3c(=O)c2O)cc1 | 74.4 | 67 |
